From PubChem BioAssay
This is a sample that favours compounds with a hit; in the whole collection about 1.3% have one here.
TDP2 inh: TDP2 (human) inhibition, absorbance primary screen. hit rate 0.34% among 370,000. O95551. inhibition, % at 12.8 µM. recombinant TDP2, T5PNP hydrolysis, p-nitrophenol absorbance 415 nm;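 active = inhibition above the mean of all tested compounds plus 3 SD, set per campaign, cut at about 25% in these data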
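Read-out basis: percent inhibition. System: recombinant human TDP2. Buffer or medium: Mg2+-containing Tris-HCl buffer, pH 7.5. Repeats: single replicate. Timing: reaction 2 h, 37 °C. Benchmarks: high control without enzyme, low control DMSO plus TDP2. Probe or stimulus: 5 mM T5PNP. Doses: 12.8 µM only. Measured by: epi absorbance of p-nitrophenol freed from T5PNP by hydrolysis.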
LEDGF integ inh: blocks HIV-1 LEDGF/p75-dependent DNA integration; TR-FRET IN-LEDGF/p75 DNA integration, Eu/Cy5; inhibition, % at 3.7 µM; hit rate 0.64% among 370,000;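 active = inhibition above the screen-wide mean plus 3 SD, cut at about 13% in these data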;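 note: signal is the Cy5 over europium emission ratio at 671 and 618 nm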
ARFGAP1 inhibitor: inhibitors of rat ARFGAP1 | AID 651572 | Q62848 | inhibition, % at 16.5 µM | hit rate 0.26% among 360,000 | Arfgap1-stimulated ARF1 GTP hydrolysis, GDP FP detection;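 active = inhibition above a per-plate limit, mean inhibition of low control wells plus 3 SD, cut at about 25% in these data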
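Material: truncated rat Arfgap1 GAP domain; Incubation: compound-enzyme preincubation 20 min, reaction 120 min, detection 60 min, 25 °C; Read-out: percent inhibition of Arfgap1-stimulated GTP hydrolysis; Technique: FP, GDP Alexa 633 tracer displaced from anti-GDP antibody, 620/688 nm; Controls: No-Arfgap1 wells (100%) versus DMSO full-reaction wells (0%); Replication: single well per compound.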
ASAP1 inh: ASAP1 ArfGAP inhibition; ASAP1-stimulated ARF1 GTP hydrolysis, GDP FP detection; hit rate 0.19% among 360,000; Q9ULH1; inhibition, % at 16.5 µM; AID 624377; in the data active = inhibition above about 25%
Target sequence (Q9ULH1 325-724 limits assumed): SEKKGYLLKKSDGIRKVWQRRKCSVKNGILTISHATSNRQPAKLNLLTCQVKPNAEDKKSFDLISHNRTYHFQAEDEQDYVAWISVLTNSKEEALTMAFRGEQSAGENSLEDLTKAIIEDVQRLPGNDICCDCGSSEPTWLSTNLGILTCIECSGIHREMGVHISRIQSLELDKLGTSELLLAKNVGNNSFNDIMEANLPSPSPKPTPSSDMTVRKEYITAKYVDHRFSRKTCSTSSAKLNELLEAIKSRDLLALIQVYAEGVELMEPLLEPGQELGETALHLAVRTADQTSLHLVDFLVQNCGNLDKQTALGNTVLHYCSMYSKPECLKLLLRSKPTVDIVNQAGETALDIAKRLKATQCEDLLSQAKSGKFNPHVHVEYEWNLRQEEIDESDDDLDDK
Casp6 inh: blocks human caspase-6 cleavage activity. P55212. purified caspase-6, Z-VEID-R110 cleavage fluorescence. inhibition, % at 12.5 µM. hit rate 0.53% among 350,000;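 active = mean inhibition across replicates at least about 35%, with every replicate also reaching that limit, limit read from the data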
Numbers stand for hits; . = inactive; / = not tested or not shown.

SMILES	TDP2 inh	LEDGF integ inh	ARFGAP1 inhibitor	ASAP1 inh	Casp6 inh
Cc1cc(C)n(CCc2nc(-c3ccco3)cs2)n1	.	.	.	.	58
O=C(N/N=C/c1ccc([N+](=O)[O-])o1)C1CC1	.	.	.	.	42
CC(C)(C)c1ccc(C(=O)Nc2ccc(S(=O)(=O)Nc3cnc4ccccc4n3)cc2)cc1	.	.	.	.	61
Cc1ccc(S(=O)(=O)N(C)C[C@H]2OCCCC[C@@H](C)Oc3ccc(NS(=O)(=O)c4ccc(Cl)cc4)cc3C(=O)N([C@@H](C)CO)C[C@H]2C)cc1	/	/	/	/	.
COC(=O)NCc1ccc2c(c1)OCO2	.	.	.	.	/
Cc1ccc(N2C(=O)/C(=C\c3ccco3)SC2=S)cc1	.	.	.	.	/
COc1ccc(N=C2S/C(=C\c3ccc(OCC(=O)O)cc3)C(=O)N2CCc2c[nH]c3ccccc23)cc1	.	.	.	.	83
Oc1cccc(C=NCc2ccccc2)c1O	.	65	.	.	/
CC(=O)Nc1cc(Cl)c(N=Cc2ccc(O)cc2O)cc1Cl	.	24	.	.	.
O=C(c1cccc(S(=O)(=O)N2CCCCCC2)c1)N1CCN(c2ccccc2F)CC1	.	.	.	.	48
O=C(Nc1ccc(-c2ccccc2)cc1)[C@H]1[C@H](CO)[C@H]2Cn3c(cccc3=O)[C@H]2N1CC1CCCC1	/	/	/	/	.
c1ccc2c(-c3ccc4nncn4c3)cncc2c1	.	.	.	.	.
CCCCn1c(N)c(N(CC(C)C)C(=O)CC(NC(=O)c2ccccc2)c2ccccc2)c(=O)[nH]c1=O (stereo unspecified)	.	.	.	.	65
O=C(Nc1cc([N+](=O)[O-])ccc1N1CCOCC1)c1cccs1	.	.	.	.	.
CO[C@H]1CN(C)C(=O)c2cc(NC(=O)C3CC3)ccc2OC[C@H](C)N(C(=O)c2ccccc2)C[C@H]1C	/	/	/	/	70
Cc1ccccc1NC(=O)C1CCCN(S(=O)(=O)c2cnc[nH]2)C1 (stereo unspecified)	.	.	.	.	91
C=CCOc1ccc(C(c2c(C(=O)O)[nH]c3ccccc23)c2c(C(=O)O)[nH]c3ccccc23)cc1	.	.	.	.	48
CN(CC(O)COCc1ccccc1F)C1CCCCC1 (stereo unspecified)	.	.	.	.	.
Cc1[nH][nH]c(=O)c1C(c1c(C)[nH][nH]c1=O)c1cn(Cc2cccc3ccccc23)c2ccccc12	60	.	.	.	/
O=C(/C=C/c1cn(-c2ccccc2)nc1-c1ccccc1)Nc1ccc(C(=O)O)cc1	.	.	.	.	.
C[C@@H]1CN([C@H](C)CO)C(=O)c2cc(Br)cnc2O[C@@H]1CN(C)S(=O)(=O)c1ccccc1	/	/	/	/	.
CC1=C(C(=O)OC(C)(C)C)C(c2cccc3ccccc23)NC(=O)N1 (stereo unspecified)	.	.	.	.	.
COc1ccc(NC(=O)Nc2cccc3c2O[C@H](CN(C)Cc2ccc(C(=O)O)cc2)[C@@H](C)CN([C@H](C)CO)C3=O)cc1	/	/	/	/	.
O=C(Oc1ccc(Nc2ncnc3ccccc23)cc1)c1cccnc1	.	.	.	.	38
Cc1ccc(C(=O)/C=C/Nc2ccc(S(=O)(=O)Nc3cc(C)nc(C)n3)cc2)cc1	.	.	.	.	.
SMILES	TDP2 inh	LEDGF integ inh	ARFGAP1 inhibitor	ASAP1 inh	Casp6 inh
O=C(Cc1ccccn1)NCC[C@H]1CC[C@@H](NC(=O)c2ccccc2F)[C@@H](CO)O1	/	/	/	/	.
COc1ccc(-c2oc3cc(O)c(OC)c(O)c3c(=O)c2OC)cc1	.	.	.	.	.
Cc1cccc(NC(=O)C2CCC(CNC(=O)[C@@H]3Cc4ccccc4CN3)CC2)c1 (stereo partly specified)	.	.	.	.	.
CCN(C(=O)C(C)N1C(=O)/C(=C/c2ccco2)SC1=S)C1CCS(=O)(=O)C1 (stereo unspecified)	.	49	.	.	50
CN(c1ccc(OCC(=O)Nc2cc(Cl)ccc2C(=O)O)cc1)S(=O)(=O)c1ccc(F)cc1	.	.	.	.	36
CC1(c2cccc(Br)c2)NC(=O)N(CC(=O)Nc2ccc(N3CCCCC3)cc2)C1=O (stereo unspecified)	.	.	.	.	.
